Laboratory results reported in article PMC4889517 (Nanomedicine : nanotechnology, biology, and medicine, 2016).
pIC50: −log10 of the molar value. “Also recorded” adds a separate entry of the source.

Key:
[1] = system: DU-145 cells; assay: MTT staining cytotoxicity, DU-145; assay type: cell-based, human
Method in brief: (§1)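 Cells were seeded at 5 × 10⁴ cells/ml (DU-145 in EMEM, LNCaP in RPMI, 10% FBS) and allowed to attach for 24 h. Free test compound was given at 1.56–50 μM, with DMSO and empty liposome controls, for 24, 48 or 72 h. MTT (0.25 mg/ml final) was added for 2 h at 37°C, formazan dissolved in DMSO, and absorbance read at 590 nm. IC50 came from the concentration-effect curve. Triplicates, n = 3.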

[2] = Body weight of tumor bearing mice; assay type: in vivo, athymic nude mice; details: 5 mg/kg i.p., 2 days/week, after 25 days
Method in brief: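 Athymic nude mice carried SC PC-3 xenografts and were dosed i.p. twice weekly from day 7. Groups were free or liposomal test compound at 5 mg/kg, DMSO, or empty liposomes. Body weight was recorded on day 25 after implantation, which was day 18 of treatment. Mean ± SEM.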

[3] = free form, rapid metabolism ref 10; cited from earlier work
[4] = system: LNCaP cells; assay: MTT staining cytotoxicity, LNCaP; assay type: cell-based, human; details: read-out: IC50 (MTT)
Method in brief: as §1

[5] = system: PC-3 cell tumor xenografts; assay: In vivo prostate tumor xenograft growth; set-up: species or system athymic nude mice; details: 5 mg/kg i.p., 2 days/week from day 7 to day 25
Method in brief: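 Male athymic nude mice, 6-8 weeks old (n = 5-6), received 3 million PC-3 cells in sterile saline SC. From day 7, dosing was i.p. twice weekly: free or sterically stabilized liposomal test compound at 5 mg/kg, with DMSO or empty liposome controls. Calipers were used on days 7, 14, 21 and 25, with volume = ½[length × width²]. Tumors were excised and weighed on day 25.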

[6] = system: MDA-231; assay: MTT staining cytotoxicity, MDA-231; assay type: cell-based, human; details: read-out: IC50 (MTT)
[7] = system: PC-3 cells; assay: Annexin V and PI staining by flow cytometry; assay type: cell-based, human; details: PC-3, 48 hr; free IPA-3 20-30 μM
Method in brief: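 PC-3 cells (F12K, 10% FBS, 37°C, 5% CO₂) were grown 24 h, then exposed to free test compound, liposomal test compound or empty liposomes. After treatment they were PBS-washed twice and stained for 10 min with annexin V-FITC and PI in HEPES binding buffer (140 mM NaCl, 1.8 mM CaCl2, pH 7.4). Cells were washed three times, scraped off, and 10,000 events counted by flow cytometry. Mean ± SEM of percent stained cells.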

[8] = system: prostate tumor xenograft; details: daily administration ref 8; cited from earlier work
[9] = system: PC-3 cell tumor xenografts; assay: TUNEL assay of apoptosis in tumor xenograft sections; assay type: in vivo, athymic nude mice; details: 5 mg/kg i.p., 2 days/week, day 25
Method in brief: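 PC-3 xenografts were collected on day 25, after 18 days of i.p. dosing twice weekly at 5 mg/kg, with DMSO and empty liposome controls. Frozen sections were fixed in 2% paraformaldehyde (4°C, 30 min) and permeabilized in ethanol:acetic acid 2:1. They were labeled with fluorescein-12-dUTP by terminal deoxynucleotidyl transferase and counterstained with DAPI. TUNEL-positive cells were counted by fluorescence microscopy (n = 4).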

[10] = system: MCF-7; assay: MTT staining cytotoxicity, MCF-7; assay type: cell-based, human; details: read-out: IC50 (MTT)
[11] = system: human prostate cancer PC-3, LNCaP and DU-145 cells; assay: MTT staining cytotoxicity in prostate cancer cell lines; assay type: cell-based; details: concentrations of 5-30 μM; 24, 48, 72 hrs

## Oc1ccc2ccccc2c1SSc1c(O)ccc2ccccc12 [IPA-3]
[1]; DU-145 compared to PC-3 and LNCaP cells
  susceptibility to toxicity (MTT staining): less susceptible
[1]; read-out: IC50 (MTT), DU-145
  pIC50: ~4.49
[2]
  effect on body weight of mice: no significant effect
[3]
  half-life in vivo: very short
[4]
  pIC50: 5.00
[5]
  PC-3 cell tumor xenograft growth: ineffective; also recorded: did not have a significant effect
[6]
  pIC50: 5.10
[7]
  percent cells staining positive for annexin V alone: significantly increased
  percent cells staining positive for both annexin V and PI: significantly increased
[8]
  prostate tumor xenograft growth: reduced
[9]
  number of apoptotic (TUNEL positive) cells per field compared to control groups: significant increases
[10]
  pIC50: 4.60
[11]
  effect on MTT staining: concentration- and time-dependent decreases in MTT staining
